In ChEMBL document CHEMBL1125288, “Structure-activity relationships of 1-[(2-hydroxyethoxy)methyl]-6-(phenylthio)thymine analogues: effect of substitutions at the C-6 phenyl ring and at the C-5 position on anti-HIV-1 activity” (J Med Chem, 1992):

Tests used:
MT4 = assay: Concentration required to reduce the viability of mock-infected MT-4 cells by 50%.; assay type: functional; conditions: Homo sapiens
How it was run: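 Mock-infected MT-4 cells were run in parallel with the antiviral assay: 1 × 10^6 cells/mL, serial compound dilutions, 4 days at 37 °C.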

[1] = Concentration required to achieve 50% protection of MT-4 cells against the cytopathic effect of HIV-1.; assay type: functional, cell-based; conditions: Homo sapiens, MT4
How it was run: (§1)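 MT-4 cells at 1 × 10^6 cells/mL were infected with HIV-1 (HTLV-IIIB) or HIV-2 (LAV-2ROD) at an MOI of 0.02 (virus titrated as CCID50 in MT-4). Cells were plated immediately onto serial compound dilutions from DMSO stocks of 50 mM or higher. After 4 days at 37 °C, viable cells were counted by MTT.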

[2] = Concentration of compound required to reduce the viability of mock-infected PBL(peripheral blood lymphocytes) cells. by 50%; assay type: functional; conditions: Homo sapiens
[3] = Concentration of compound required to reduce the viability of mock-infected HIV-2 (LAV-2ROD)/MT-4 cells by 50%; assay type: functional; conditions: Homo sapiens, MT4
How it was run: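 Mock-infected MT-4 cells, run in parallel with the HIV-2 LAV-2ROD antiviral assay. Cells at 1 × 10^6 cells/mL were plated into wells holding serial compound dilutions, with DMSO stocks at 50 mM or higher. After 4 days at 37 °C, viable cells were counted by the MTT method.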

[4] = Concentration required inhibit HIV-1 (HTLV-IIIb strain) replication in PBL(peripheral blood lymphocytes) cells.; assay type: functional, cell-based; conditions: Homo sapiens
How it was run: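 Phytohemagglutinin-stimulated PBL at 1 × 10^6 cells/mL were infected with HIV-1 HTLV-IIIB at an MOI of 0.2 and cultured at 37 °C with varied compound concentrations. On day 4 cells were subcultured 1:5 into fresh medium with compound. On day 7, p24 antigen in the supernatant was measured by sandwich ELISA, and EC50 was derived.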

[5] = Concentration required inhibit HIV-2 (LAV-2ROD)replication in MT-4 cells.; assay type: functional, cell-based; conditions: Homo sapiens, MT4; how it was run: as §1

SMILES | CC50 (MT4) | EC50 [1] | CC50 [2] | CC50 [3] | EC50 [4] | EC50 [5]
Cc1c(Sc2ccc(Cl)cc2)n(COCCO)c(=O)[nH]c1=O | > 250 µM | > 250 µM |  |  |  | 
Cc1c(Sc2cccc(CO)c2)n(COCCO)c(=O)[nH]c1=O | 292 µM | > 292 µM |  |  |  | 
Cc1c(Sc2cc(Cl)cc(Cl)c2)n(COCCO)c(=O)[nH]c1=O | 130 µM | 1.3 µM |  |  |  | 
Cc1c(Sc2ccc(C#N)cc2)n(COCCO)c(=O)[nH]c1=O | > 250 µM | > 250 µM |  |  |  | 
Cc1c(Sc2ccccc2Cl)n(COCCO)c(=O)[nH]c1=O | 130 µM | > 130 µM |  |  |  | 
CC(=O)c1ccc(Sc2c(C)c(=O)[nH]c(=O)n2COCCO)cc1 | 110 µM | > 110 µM |  |  |  | 
Cc1c(Sc2ccc([N+](=O)[O-])cc2)n(COCCO)c(=O)[nH]c1=O | 190 µM | > 190 µM |  |  |  | 
COc1ccc(Sc2c(C)c(=O)[nH]c(=O)n2COCCO)cc1 | > 250 µM | > 250 µM |  |  |  | 
CC(=O)c1cccc(Sc2c(C)c(=O)[nH]c(=O)n2COCCO)c1 | 228 µM | 7.3 µM |  |  |  | 
O=C(Nc1ccccc1)c1c(Sc2ccccc2)n(COCCO)c(=O)[nH]c1=O | 18 µM | > 18 µM |  |  |  | 
Cc1c(Sc2ccc(O)cc2)n(COCCO)c(=O)[nH]c1=O | 277 µM | > 277 µM |  |  |  | 
Cc1cc(C)cc(Sc2c(C)c(=O)[nH]c(=S)n2COCCO)c1 | 172 µM | 0.22 µM |  |  |  | 
Cc1c(Sc2ccc(F)cc2)n(COCCO)c(=O)[nH]c1=O | > 250 µM | > 250 µM |  |  |  | 
Cc1c(Sc2cccc(C(=O)O)c2)n(COCCO)c(=O)[nH]c1=O | 352 µM | > 352 µM |  |  |  | 
Cc1cccc(Sc2c(C)c(=O)[nH]c(=O)n2COCCO)c1 | 420 µM | 2.6 µM |  |  |  | 
Cc1c(Sc2cccc(I)c2)n(COCCO)c(=O)[nH]c1=O | 106 µM | 10 µM |  |  |  | 
CCc1c(Sc2cc(C)cc(C)c2)n(COCCO)c(=O)[nH]c1=O | 149 µM |  |  |  |  | 
Cc1ccc(Sc2c(C)c(=O)[nH]c(=O)n2COCCO)cc1 | > 250 µM | 220 µM |  |  |  | 
COC(=O)c1cccc(Sc2c(C)c(=O)[nH]c(=O)n2COCCO)c1 | 221 µM | 7.9 µM |  |  |  | 
Cc1c(Sc2cccc([N+](=O)[O-])c2)n(COCCO)c(=O)[nH]c1=O | 170 µM | 34 µM |  |  |  | 
CCCc1c(Sc2ccccc2)n(COCCO)c(=O)[nH]c1=O | 244 µM | 3.4 µM |  |  |  | 
COc1cccc(Sc2c(C)c(=O)[nH]c(=O)n2COCCO)c1 | > 250 µM | 22 µM |  |  |  | 

SMILES | CC50 (MT4) | EC50 [1] | CC50 [2] | CC50 [3] | EC50 [4] | EC50 [5]
Cc1c(Sc2ccccc2[N+](=O)[O-])n(COCCO)c(=O)[nH]c1=O | > 250 µM | 140 µM |  |  |  | 
C=CCc1c(Sc2ccccc2)n(COCCO)c(=O)[nH]c1=O | 183 µM | 2.5 µM |  |  |  | 
CC(C)c1c(Sc2ccccc2)n(COCCO)c(=O)[nH]c1=O | 231 µM | 0.063 µM |  |  |  | 
Cc1cc(C)cc(Sc2c(C)c(=O)[nH]c(=O)n2COCCO)c1 | 243 µM |  |  |  |  | 
Cc1c(Sc2cccc(C(C)(C)C)c2)n(COCCO)c(=O)[nH]c1=O | 75 µM | 12 µM |  |  |  | 
Cc1cc(C)cc(Sc2c(C(C)C)c(=O)[nH]c(=O)n2COCCO)c1 | 128 µM |  |  |  |  | 
Cc1c(Sc2cccc(F)c2)n(COCCO)c(=O)[nH]c1=O | 282 µM | 3.3 µM |  |  |  | 
COc1ccccc1Sc1c(C)c(=O)[nH]c(=O)n1COCCO | > 250 µM | 19 µM |  |  |  | 
CCc1c(Sc2ccccc2)n(COCCO)c(=O)[nH]c1=O | 400 µM | 0.12 µM | 108 µM | 400 µM | 0.19 µM | > 400 µM
Cc1c(Sc2cccc(C#N)c2)n(COCCO)c(=O)[nH]c1=O | 234 µM | 10 µM |  |  |  | 
Cc1c(Sc2cccc(O)c2)n(COCCO)c(=O)[nH]c1=O | 446 µM | 82 µM |  |  |  | 
Cc1c(Sc2cccc(Br)c2)n(COCCO)c(=O)[nH]c1=O | 141 µM | 5.7 µM |  |  |  | 
Cc1ccccc1Sc1c(C)c(=O)[nH]c(=O)n1COCCO | > 250 µM | 71 µM |  |  |  | 
Cc1c(Sc2ccccc2)n(COCCO)c(=S)[nH]c1=O | 123 µM | 0.98 µM |  |  |  | 
COC(=O)c1c(Sc2ccccc2)n(COCCO)c(=O)[nH]c1=O | 6.6 µM | > 6.6 µM |  |  |  | 
Cc1c(Sc2cccc(C(N)=O)c2)n(COCCO)c(=O)[nH]c1=O | 306 µM | > 306 µM |  |  |  | 
CCc1cccc(Sc2c(C)c(=O)[nH]c(=O)n2COCCO)c1 | 181 µM | 2.7 µM |  |  |  | 
Cc1c(Sc2cccc(Cl)c2)n(COCCO)c(=O)[nH]c1=O | 210 µM | 13 µM |  |  |  | 
CCc1c(Sc2cc(Cl)cc(Cl)c2)n(COCCO)c(=O)[nH]c1=O | 51 µM | 0.014 µM |  |  |  | 
Cc1c(Sc2cccc(C(F)(F)F)c2)n(COCCO)c(=O)[nH]c1=O | 196 µM | 45 µM |  |  |  | 
Cc1c(Sc2ccccc2)n(COCCO)c(=O)[nH]c1=O [HEPT] | 743 µM | 7 µM | 640 µM | 740 µM | 7.9 µM | > 250 µM
Cc1cn([C@H]2C[C@H](N=[N+]=[N-])[C@@H](CO)O2)c(=O)[nH]c1=O [ZIDOVUDINE] | 7.8 µM | 0.006 µM |  |  |  | 
